What was measured:
Rattus norvegicus [1] = species on record: Rattus norvegicus; assay: Duration of action measured using castrated male rat assay to inhibit luteinizing hormone release.; fully active at 48 hr but not at 72 hr; assay type: functional
Rattus norvegicus [2] = species on record: Rattus norvegicus; assay: Effect in the anti ovulatory assay (AOA) in rats expressed as no. of rats ovulating/No of rats treated at 1.0 mg; 8/8; assay type: functional
[3] = target: T1, Gonadotropin-releasing hormone receptor (Rattus norvegicus) (UniProt P30969); assay: Effect in the anti ovulatory assay (AOA) in rats expressed as no. of rats ovulating/No of rats treated at 2.5 mg; 0/8; assay type: functional
T1 sequence (whole entry): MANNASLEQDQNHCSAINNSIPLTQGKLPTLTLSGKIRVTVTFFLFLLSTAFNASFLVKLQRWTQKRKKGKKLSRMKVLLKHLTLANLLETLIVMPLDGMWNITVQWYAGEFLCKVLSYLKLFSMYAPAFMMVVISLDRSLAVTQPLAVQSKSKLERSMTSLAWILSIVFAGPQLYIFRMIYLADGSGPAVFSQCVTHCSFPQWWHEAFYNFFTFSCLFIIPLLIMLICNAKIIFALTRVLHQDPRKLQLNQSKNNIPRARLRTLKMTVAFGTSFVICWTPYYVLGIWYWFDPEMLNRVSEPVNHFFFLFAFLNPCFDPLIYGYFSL

Rattus norvegicus [4] = species on record: Rattus norvegicus; assay: Effect in the anti ovulatory assay (AOA) in rats expressed as no. of rats ovulating/No of rats treated at 50 mg; 4/7; assay type: functional
[5] = target: T1, Gonadotropin-releasing hormone receptor (Rattus norvegicus); assay: Duration of action, measured using castrated male rat assay to inhibit luteinizing hormone release.; fully active at 24 hr but not at 48 hr; assay type: functional
[6] = target: T1, Gonadotropin-releasing hormone receptor (Rattus norvegicus); assay: In vitro potency to inhibit GnRH-mediated LH secretion by cultured pituitary cells relative to [Ac-delta-Pro1,DFpa2,DTrp36]GnRH.; assay type: functional, cell-based; conditions: Pituitary gland cell
Summary of the method: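 Dispersed rat pituitary cells in culture; antagonist inhibition of GnRH-stimulated LH secretion. Potency expressed relative to standard antagonist [Ac-Δ3Pro1,D4FPhe2,DTrp3,6]GnRH taken as 1.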

Rattus norvegicus [7] = species on record: Rattus norvegicus; assay: Effect in the anti ovulatory assay (AOA) in rats expressed as no. of rats ovulating/No of rats treated at 2.0 mg; 1/10; assay type: functional
[8] = target: T1, Gonadotropin-releasing hormone receptor (Rattus norvegicus); assay: Duration of action measured using castrated male rat assay to inhibit luteinizing hormone release.; fully active at 72 hr; assay type: functional
Rattus norvegicus [9] = species on record: Rattus norvegicus; assay: Effect in the anti ovulatory assay (AOA) in rats expressed as no. of rats ovulating/No of rats treated at 1.0 mg; 9/18; assay type: functional
Rattus norvegicus [10] = species on record: Rattus norvegicus; assay: Effect in the anti ovulatory assay (AOA) in rats expressed as no. of rats ovulating/No of rats treated at 2.5 mg; 0/6; assay type: functional
Rattus norvegicus [11] = species on record: Rattus norvegicus; assay: Effect in the anti ovulatory assay (AOA) in rats expressed as no. of rats ovulating/No of rats treated at 1.0 mg; 1/10; assay type: functional
Rattus norvegicus [12] = species on record: Rattus norvegicus; assay: Effect in the anti ovulatory assay (AOA) in rats expressed as no. of rats ovulating/No of rats treated at 1.0 mg; 7/14; assay type: functional
Rattus norvegicus [13] = species on record: Rattus norvegicus; assay: Effect in the anti ovulatory assay (AOA) in rats expressed as no. of rats ovulating/No of rats treated at 25 mg; 0/3; assay type: functional
Rattus norvegicus [14] = species on record: Rattus norvegicus; assay: Effect in the anti ovulatory assay (AOA) in rats expressed as no. of rats ovulating/No of rats treated at 10 mg; 2/6; assay type: functional
Rattus norvegicus [15] = species on record: Rattus norvegicus; assay: Effect in the anti ovulatory assay (AOA) in rats expressed as no. of rats ovulating/No of rats treated at 1.0 mg; 2/2; assay type: functional
Rattus norvegicus [16] = species on record: Rattus norvegicus; assay: Effect in the anti ovulatory assay (AOA) in rats expressed as no. of rats ovulating/No of rats treated at 2.5 mg; 4/8; assay type: functional

Q: What does the source list for CC(=O)Nc1ccc(C[C@H](NC(=O)[C@H](CO)NC(=O)[C@@H](Cc2cccnc2)NC(=O)[C@@H](Cc2ccc(Cl)cc2)NC(=O)[C@@H](Cc2ccc3ccccc3c2)NC(C)=O)C(=O)N[C@H](Cc2ccc(NC(C)=O)cc2)C(=O)N[C@@H](CC(C)C)C(=O)N[C@@H](CCCCNC(C)C)C(=O)N2CCC[C@H]2C(=O)N[C@@H](C)N)cc1?
A: Duration of action (Rattus norvegicus [1]): 48 h; No. of rats ovulated (Rattus norvegicus [2]): 8; No. of rats ovulated [3]: 0

Q: Which “No. of rats ovulated” value (Rattus norvegicus [4]) does the source give for CC(=O)N[C@H](Cc1ccc2ccccc2c1)C(=O)N[C@H](Cc1ccc(Cl)cc1)C(=O)N[C@H](Cc1cccnc1)C(=O)N[C@@H](CO)C(=O)N[C@@H](Cc1ccc(Nc2n[nH]c(N)n2)cc1)C(=O)N[C@H](Cc1ccc(Nc2n[nH]c(N)n2)cc1)C(=O)N[C@@H](CC(C)C)C(=O)N[C@@H](Cc1ccc(NC(C)C)cc1)C(=O)N1CCC[C@H]1C(=O)N[C@H](C)N here?
A: The value was 4.

Q: What does the source list for CC(=O)N[C@H](Cc1ccc2ccccc2c1)C(=O)N[C@H](Cc1ccc(Cl)cc1)C(=O)N[C@H](Cc1cccnc1)C(=O)N[C@@H](CO)C(=O)N[C@@H](CCCCNc1n[nH]c(N)n1)C(=O)N[C@H](CCCCNc1n[nH]c(N)n1)C(=O)N[C@@H](CC(C)C)C(=O)N[C@@H](CCCCNC(C)C)C(=O)N1CCC[C@H]1C(=O)N[C@H](C)N?
A: Duration of action [5]: 24 h; Relative potency [6]: 0.23; No. of rats ovulated (Rattus norvegicus [7]): 1

Q: For CC(=O)N[C@H](Cc1ccc2ccccc2c1)C(=O)N[C@H](Cc1ccc(Cl)cc1)C(=O)N[C@H](Cc1cccnc1)C(=O)N[C@@H](CO)C(=O)N[C@@H](Cc1ccc(NC(=O)CCNc2n[nH]c(N)n2)cc1)C(=O)N[C@H](Cc1ccc(NC(=O)CCNc2n[nH]c(N)n2)cc1)C(=O)N[C@@H](CC(C)C)C(=O)N[C@@H](CCCCNC(C)C)C(=O)N1CCC[C@H]1C(=O)N[C@H](C)N, which Duration of action [8] is on record?
A: Its Duration of action is 72 h.

Q: And the Relative potency [6]?
A: The Relative potency was 0.52.

Q: And the “No. of rats ovulated” value (Rattus norvegicus [9])?
A: The value was 9.

Q: What about the “No. of rats ovulated” value (Rattus norvegicus [10]) of the same molecule?
A: The value was 0.

Q: What does the source list for CCC(=O)Nc1ccc(C[C@H](NC(=O)[C@H](CO)NC(=O)[C@@H](Cc2cccnc2)NC(=O)[C@@H](Cc2ccc(Cl)cc2)NC(=O)[C@@H](Cc2ccc3ccccc3c2)NC(C)=O)C(=O)N[C@H](Cc2ccc(NC(=O)CC)cc2)C(=O)N[C@@H](CC(C)C)C(=O)N[C@@H](CCCCNC(C)C)C(=O)N2CCC[C@H]2C(=O)N[C@H](C)N)cc1?
A: Duration of action [8]: 72 h; No. of rats ovulated (Rattus norvegicus [11]): 4; No. of rats ovulated [3]: 0

Q: Which Duration of action [8] does the source give for CC(=O)Nc1ccc(C[C@@H](NC(=O)[C@H](Cc2ccc(Nc3n[nH]c(N)n3)cc2)NC(=O)[C@H](CO)NC(=O)[C@@H](Cc2cccnc2)NC(=O)[C@@H](Cc2ccc(Cl)cc2)NC(=O)[C@@H](Cc2ccc3ccccc3c2)NC(C)=O)C(=O)N[C@@H](CC(C)C)C(=O)N[C@@H](CCCCNC(C)C)C(=O)N2CCC[C@H]2C(=O)N[C@H](C)N)cc1 here?
A: The Duration of action was 72 h.

Q: And the Relative potency [6]?
A: The Relative potency was 0.82.

Q: And the “No. of rats ovulated” value (Rattus norvegicus [12])?
A: Its value is 7.

Q: What about the No. of rats ovulated [3] of the same molecule?
A: The No. of rats ovulated was 0.

Q: What does the source list for CC(=O)Nc1ccc(C[C@H](NC(=O)[C@H](CO)NC(=O)[C@@H](Cc2cccnc2)NC(=O)[C@@H](Cc2ccc(Cl)cc2)NC(=O)[C@H](Cc2ccc3ccccc3c2)NC(C)=O)C(=O)N[C@H](Cc2ccc(NC(C)=O)cc2)C(=O)N[C@@H](CC(C)C)C(=O)N[C@@H](CCCCNC(C)C)C(=O)N2CCC[C@H]2C(=O)N[C@H](C)N)cc1?
A: No. of rats ovulated (Rattus norvegicus [13]): 0; No. of rats ovulated (Rattus norvegicus [14]): 2

Q: CC(=O)N[C@H](Cc1ccc2ccccc2c1)C(=O)N[C@H](Cc1ccc(Cl)cc1)C(=O)N[C@H](Cc1cccnc1)C(=O)N[C@@H](CO)C(=O)N[C@@H](Cc1ccc(NC(=O)C2CCC(=O)N2)cc1)C(=O)N[C@H](Cc1ccc(NC(=O)C2CCC(=O)N2)cc1)C(=O)N[C@@H](CC(C)C)C(=O)N[C@@H](CCCCNC(C)C)C(=O)N1CCC[C@H]1C(=O)N[C@H](C)N (some centres not stated) was tested. Which “No. of rats ovulated” value (Rattus norvegicus [15]) did it give?
A: The value was 2.

Q: And the “No. of rats ovulated” value (Rattus norvegicus [16])?
A: The value was 4.

From ChEMBL document CHEMBL1128434, “Gonadotropin-releasing hormone antagonists: novel members of the azaline B family” (1995)
